The values below come from article PMC3270411 (Chemistry & biology, 2012).

For assay [1], the system named is c-Jun phosphorylation (pSer73) in HeLa cells. Nature of the assay: LanthaScreen TR-FRET c-Jun phosphorylation assay in HeLa cells. Format: cell-based. Particulars: read-out: p-c-Jun EC50 (nM) Hela; Hela cells, TNF-α stimulation, TR-FRET. In short, it runs like this: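 HeLa cells stably expressing GFP-c-Jun(1–79), 10,000/well in Opti-MEM with 0.5% charcoal/dextran-treated FBS, 25 mM Hepes pH 7.3, no phenol red; overnight. Pretreated 90 min with compound, then 30 min with 5 ng/ml TNF-α. Lysed in buffer containing 2 nM terbium anti-c-Jun pSer73 antibody; 60 min equilibration at room temperature. TR-FRET: excitation 340 nm, ratio Em 520/Em 490.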
A general note: TR-FRET usually uses a lanthanide donor and a delayed reading to cut background.

Assay [2] deals with c-Jun phosphorylation (phospho Ser73) in A375 cells. Format: cell-based. Particulars: read-out: p-c-Jun EC50 (nM) A375; A375 cells, anisomycin stimulation, microscopy.
For assay [3], the system named is c-Jun phosphorylation in HeLa and A375 cells. Nature of the assay: cellular c-Jun phosphorylation, statements for both assay formats. Format: cell-based. Particulars: tested in parallel in HeLa and A375 formats.
The test system of assay [4] is JNK1/2/3. Nature of the assay: KinomeScan 400-kinase panel profiling. Format: binding. As to conditions: 10 μM.
For assay [5], the target named is JNK1/2/3. Nature of the assay: Z'-lyte JNK kinase assays, statements for JNK1/2/3 together. Format: biochemical.
The target in another assay is JNK1 (Homo sapiens, UniProt P45983). Kind of assay: intact protein and peptide mass spectrometry of inhibitor-labeled JNK1. Format: binding. Particulars: recombinant JNK1, 5-fold excess of compound; Cys 116.
In the next assay the target is MAPK8 (JNK1) (Homo sapiens, UniProt P45983). Nature of the assay: Z'-lyte JNK1 kinase assay. Format: biochemical. As to conditions: relative to JNK-IN-2.
Another assay addresses JNK3 (Homo sapiens, UniProt P53779). Kind of assay: in vitro covalent binding kinetics with purified JNK3. Particulars: 27 molar excess of compound. In short, it runs like this: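 Purified JNK3 incubated with 1 μM test compound for varying times, then ATP-biotin probe 5 μM for 10 min. Protein denatured with an equal volume of 8 M urea and gel-filtered. Biotinylated protein captured on streptavidin beads for 2 h, washed, boiled 10 min at 95°C, run on SDS-PAGE and immunoblotted for JNK.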

The test system of a further assay is JNK. Kind of assay: pulse-chase ATP-biotin binding kinetics assay in A375 cells. Format: cell-based. Particulars: 1μM compound, protection from ATP-biotin labeling. In a few lines:
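A375 cells treated with 1 μM test compound for 1–5 h, then washed three times in PBS. Lysed in NP-40/CHAPS buffer for 30 min at 4°C, cleared, and gel-filtered into HEPES kinase buffer (about 5–15 mg/ml protein). Lysate labelled with 5 μM ATP-biotin probe for 1 h, reduced with DTT, alkylated with iodoacetamide, and pulled down on streptavidin for 2 h. Read-out: SDS-PAGE and JNK immunoblot.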

Sequence of JNK3 (P53779 whole entry): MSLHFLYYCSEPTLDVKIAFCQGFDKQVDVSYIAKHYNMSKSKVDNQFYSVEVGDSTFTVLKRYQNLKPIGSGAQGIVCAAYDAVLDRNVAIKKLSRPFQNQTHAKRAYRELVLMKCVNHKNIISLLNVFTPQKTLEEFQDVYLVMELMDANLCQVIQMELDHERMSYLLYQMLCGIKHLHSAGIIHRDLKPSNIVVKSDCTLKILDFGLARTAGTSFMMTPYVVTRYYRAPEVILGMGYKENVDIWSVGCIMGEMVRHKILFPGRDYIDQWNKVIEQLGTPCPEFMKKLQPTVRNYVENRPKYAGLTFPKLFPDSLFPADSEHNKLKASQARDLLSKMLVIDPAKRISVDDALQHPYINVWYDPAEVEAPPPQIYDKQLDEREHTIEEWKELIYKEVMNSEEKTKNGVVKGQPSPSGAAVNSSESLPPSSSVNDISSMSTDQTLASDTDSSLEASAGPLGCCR
Sequence of MAPK8 (JNK1) (P45983 whole entry): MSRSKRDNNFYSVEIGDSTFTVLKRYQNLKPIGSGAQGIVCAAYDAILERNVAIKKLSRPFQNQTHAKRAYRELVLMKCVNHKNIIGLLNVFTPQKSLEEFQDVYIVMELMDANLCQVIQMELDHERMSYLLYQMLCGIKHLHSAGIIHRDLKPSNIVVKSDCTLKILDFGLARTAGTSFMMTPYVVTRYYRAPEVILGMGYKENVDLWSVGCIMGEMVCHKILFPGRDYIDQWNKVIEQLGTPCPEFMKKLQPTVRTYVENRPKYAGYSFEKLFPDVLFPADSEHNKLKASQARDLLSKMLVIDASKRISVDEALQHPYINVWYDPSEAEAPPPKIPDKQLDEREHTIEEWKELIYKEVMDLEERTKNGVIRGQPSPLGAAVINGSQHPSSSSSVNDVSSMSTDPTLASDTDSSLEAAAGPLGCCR
Sequence of JNK1 (P45983 26-321 limits assumed): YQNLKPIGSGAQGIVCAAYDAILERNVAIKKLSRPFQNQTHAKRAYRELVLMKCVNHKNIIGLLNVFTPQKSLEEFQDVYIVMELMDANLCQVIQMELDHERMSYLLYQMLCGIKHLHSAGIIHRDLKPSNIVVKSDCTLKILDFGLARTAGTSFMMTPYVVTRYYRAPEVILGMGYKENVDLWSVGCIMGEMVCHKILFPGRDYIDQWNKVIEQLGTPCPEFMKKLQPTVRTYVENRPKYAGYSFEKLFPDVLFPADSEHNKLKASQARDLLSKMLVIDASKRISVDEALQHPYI

The term EC50 denotes the midpoint of the concentration-response curve. Consider `N#CC(c1ccnc(NCCc2cccnc2)n1)c1nc2ccccc2s1` (stereo not drawn) [AS601245, reference compound], for which the half-maximal effective concentration (EC50) in [1] is 2020 nM; in [2], 2400 nM. Also, the “IC50s for inhibition of c-Jun phosphorylation in both assay formats” value in assay [3] is recorded as “micromolar range”.
Regarding `Cc1ccc(NC(=O)c2ccc(NC(=O)/C=C/CN(C)C)cc2)cc1Nc1nccc(-c2cccnc2)n1` [JNK-IN-1], the “binding to JNK1/2/3 in kinase selectivity profiling” value in the assay with JNK1/2/3 [4] is given as “significant binding”. Also, the “IC50 for inhibition of JNK kinase activity” value on JNK1/2/3 [5] (Z'-lyte assay format) was “single digit micromolar”.
What is called IC50 is the midpoint of a concentration-inhibition curve. On to `CN(C)C/C=C/C(=O)Nc1ccc(C(=O)Nc2cccc(Nc3nccc(-c4cccnc4)n3)c2)cc1` [JNK-IN-2], for which the EC50 is 704 nM in assay [1] and 2400 nM in assay [2]. At JNK1/2/3 [5] (read-out: IC50 for inhibition of JNK kinase activity, Z'-lyte assay format), the IC50 was ~1000 nM. In addition, at JNK1, the “covalent modification of JNK1 (mass spectrometry)” value was “covalent addition of one molecule”.
As for `CN(C)C/C=C/C(=O)NCc1ccc(C(=O)Nc2cccc(Nc3nccc(-c4cccnc4)n3)c2)cc1` [JNK-IN-4], the “fold increase in biochemical IC50 against JNK1” value at MAPK8 (JNK1) stood at 3 fold.
Regarding `C=CC(=O)Nc1cccc(C(=O)Nc2ccc(Nc3nccc(-c4cccnc4)n3)cc2)c1` [JNK-IN-5], the EC50 in assay [1] turned out to be 118 nM; in assay [2] it was 32 nM. The “fold lower IC50 against JNK1, 2 and 3” value in the assay on JNK1/2/3 [5] (compared with JNK-IN-2) amounted to 500 fold. Besides, at JNK3, the “time to completely label JNK3” value is 45 min. Besides, in the assay with JNK, the “incubation time required to modify JNK to background levels” value is “Three”.
Regarding `Cc1ccc(C(=O)Nc2ccc(Nc3nccc(-c4cccnc4)n3)cc2)cc1NC(=O)/C=C/CN(C)C` [JNK-IN-10], the half-maximal effective concentration (EC50) is 173 nM in [1] and 141 nM in assay [2].
For the molecule `Oc1c2ccccc2c2c3c(cccc13)N=N2` [SP-600125], in assay [3], the “IC50s for inhibition of c-Jun phosphorylation in both assay formats” value is reported as “micromolar range”.
